Microsomal CLint, residual activity and residual binding, % of control data for three compounds are collected here from ChEMBL document CHEMBL3259739, “Synthesis and structure-activity relationship of trisubstituted thiazoles as Cdc7 kinase inhibitors” (Eur J Med Chem, 2014).

Data set [1] can be described thus: Intrinsic clearance in human liver microsomes at 1 uM after 30 mins by reverse phase HPLC analysis in presence of NADPH. It is filed as ADME. The following applies: read-out: CLH. The gist of the method:
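Reactions were stopped with MeCN after 0 or 30 min. Samples were analysed by reverse-phase HPLC–tandem MS to give intrinsic clearance (µl/min/mg).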
On the technique in general: Liver microsomes are vesicles of endoplasmic reticulum, rich in cytochrome P450 enzymes.

Data set [2] addresses Epidermal growth factor receptor (Homo sapiens) (UniProt P00533). The data set is described as follows: Inhibition of EGFR (unknown origin) at 1 uM relative to control; values are per cent of control.
Data set [3] concerns the target Dual specificity tyrosine-phosphorylation-regulated kinase 1A (Homo sapiens) (UniProt Q13627). The data set is described as follows: Inhibition of DYRK1A (unknown origin) at 1 uM relative to control; values are per cent of control.
The target of data set [4] is Receptor-type tyrosine-protein kinase FLT3 (Homo sapiens) (UniProt P36888). The data set is described as follows: Inhibition of FLT3 (unknown origin) at 1 uM relative to control; values are per cent of control.
The target of data set [5] is Tyrosine-protein kinase Lck (Homo sapiens) (UniProt P06239). Description: Inhibition of LCK (unknown origin) at 1 uM relative to control; values are per cent of control.
Sequence of Tyrosine-protein kinase Lck (Homo sapiens) (P06239 2-509 limits assumed): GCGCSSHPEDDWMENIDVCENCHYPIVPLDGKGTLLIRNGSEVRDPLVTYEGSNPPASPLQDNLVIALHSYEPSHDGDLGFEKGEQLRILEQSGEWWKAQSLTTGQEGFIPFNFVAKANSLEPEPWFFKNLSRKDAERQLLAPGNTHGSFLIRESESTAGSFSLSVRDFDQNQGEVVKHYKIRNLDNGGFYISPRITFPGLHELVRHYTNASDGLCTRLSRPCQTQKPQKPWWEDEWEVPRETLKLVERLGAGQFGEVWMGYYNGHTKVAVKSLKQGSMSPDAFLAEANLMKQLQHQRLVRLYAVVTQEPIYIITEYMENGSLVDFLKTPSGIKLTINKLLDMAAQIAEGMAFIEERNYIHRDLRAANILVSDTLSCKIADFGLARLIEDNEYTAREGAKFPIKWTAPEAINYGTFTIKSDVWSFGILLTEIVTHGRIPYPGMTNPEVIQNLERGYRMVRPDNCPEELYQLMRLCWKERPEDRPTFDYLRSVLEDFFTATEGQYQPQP
The target of data set [6] is Rho-associated protein kinase 2 (Homo sapiens) (UniProt O75116). The data set is described as follows: Inhibition of ROCK2 (unknown origin) at 1 uM relative to control. The following applies: values are per cent of control. In a few lines:
(§1)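 KinomeSCAN competitive binding panel of 100 kinases; compounds tested at 1 µM in duplicate; read-out is percent […] control.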

Data set [7] has as its target Cyclin-dependent kinase 4/cyclin D1 (Homo sapiens) (UniProt P11802+P24385). The data set is described as follows: Inhibition of CDK4-cyclinD1 (unknown origin) at 1 uM relative to control; values are per cent of control.
The target of data set [8] is Hepatocyte growth factor receptor (Homo sapiens) (UniProt P08581). The data set is described as follows: Inhibition of MET (unknown origin) at 1 uM relative to control; values are per cent of control.
Sequence of Hepatocyte growth factor receptor (Homo sapiens) (P08581 whole entry): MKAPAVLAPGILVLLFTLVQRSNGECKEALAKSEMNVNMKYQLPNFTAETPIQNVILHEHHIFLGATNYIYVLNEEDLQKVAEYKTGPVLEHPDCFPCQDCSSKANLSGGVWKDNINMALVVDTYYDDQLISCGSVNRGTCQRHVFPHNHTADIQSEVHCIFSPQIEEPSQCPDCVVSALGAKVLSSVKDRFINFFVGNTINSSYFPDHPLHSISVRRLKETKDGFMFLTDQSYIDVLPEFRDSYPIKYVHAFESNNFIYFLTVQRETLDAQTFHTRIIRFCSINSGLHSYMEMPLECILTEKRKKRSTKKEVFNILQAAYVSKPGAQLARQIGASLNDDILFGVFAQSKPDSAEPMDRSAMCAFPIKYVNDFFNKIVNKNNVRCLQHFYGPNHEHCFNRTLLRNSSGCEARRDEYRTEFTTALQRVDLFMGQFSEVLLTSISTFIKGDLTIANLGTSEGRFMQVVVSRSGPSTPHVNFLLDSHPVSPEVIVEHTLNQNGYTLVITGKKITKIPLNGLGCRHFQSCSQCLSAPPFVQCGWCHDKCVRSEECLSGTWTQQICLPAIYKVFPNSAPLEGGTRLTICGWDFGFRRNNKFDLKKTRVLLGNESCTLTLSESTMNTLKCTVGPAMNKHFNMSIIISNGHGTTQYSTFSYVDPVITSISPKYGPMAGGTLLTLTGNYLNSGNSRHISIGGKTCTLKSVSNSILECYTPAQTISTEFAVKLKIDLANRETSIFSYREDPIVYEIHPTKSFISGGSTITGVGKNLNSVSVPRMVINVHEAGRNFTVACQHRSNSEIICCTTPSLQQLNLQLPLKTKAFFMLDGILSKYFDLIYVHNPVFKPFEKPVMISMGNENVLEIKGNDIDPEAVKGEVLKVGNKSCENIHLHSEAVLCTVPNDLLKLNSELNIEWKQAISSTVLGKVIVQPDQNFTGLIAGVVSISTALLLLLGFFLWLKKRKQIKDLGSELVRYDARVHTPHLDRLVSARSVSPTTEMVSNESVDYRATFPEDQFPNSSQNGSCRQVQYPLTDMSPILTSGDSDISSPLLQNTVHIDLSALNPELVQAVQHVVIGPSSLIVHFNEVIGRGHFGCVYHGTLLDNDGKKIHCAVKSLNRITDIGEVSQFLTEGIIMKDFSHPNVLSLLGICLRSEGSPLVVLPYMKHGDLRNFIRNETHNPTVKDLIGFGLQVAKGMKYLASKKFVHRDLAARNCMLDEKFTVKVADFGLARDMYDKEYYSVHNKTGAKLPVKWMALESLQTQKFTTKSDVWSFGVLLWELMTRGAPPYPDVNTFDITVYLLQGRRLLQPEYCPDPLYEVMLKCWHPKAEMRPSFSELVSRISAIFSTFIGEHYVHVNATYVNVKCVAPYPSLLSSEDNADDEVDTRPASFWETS
The target of data set [9] is MAP kinase-interacting serine/threonine-protein kinase 1 (Homo sapiens) (UniProt Q9BUB5). The data set is described as follows: Inhibition of MKNK1 (unknown origin) at 1 uM relative to control; values are per cent of control.
Sequence of MAP kinase-interacting serine/threonine-protein kinase 1 (Homo sapiens) (Q9BUB5 whole entry, looked up): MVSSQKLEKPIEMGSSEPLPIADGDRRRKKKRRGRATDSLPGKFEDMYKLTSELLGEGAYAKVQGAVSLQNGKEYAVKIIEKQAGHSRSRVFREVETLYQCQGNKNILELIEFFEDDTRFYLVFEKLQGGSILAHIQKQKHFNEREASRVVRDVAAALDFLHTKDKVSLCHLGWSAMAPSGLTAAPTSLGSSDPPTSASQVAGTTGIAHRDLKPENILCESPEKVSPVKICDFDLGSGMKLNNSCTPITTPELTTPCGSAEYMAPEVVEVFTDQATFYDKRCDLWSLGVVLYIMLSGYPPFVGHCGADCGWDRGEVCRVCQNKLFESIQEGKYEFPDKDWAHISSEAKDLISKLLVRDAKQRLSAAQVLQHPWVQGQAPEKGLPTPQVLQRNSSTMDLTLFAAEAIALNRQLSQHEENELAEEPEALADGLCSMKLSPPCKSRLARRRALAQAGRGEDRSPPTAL
For data set [10], the target named is T1, Serine/threonine-protein kinase TBK1 (Homo sapiens) (UniProt Q9UHD2).
T1 sequence (whole entry): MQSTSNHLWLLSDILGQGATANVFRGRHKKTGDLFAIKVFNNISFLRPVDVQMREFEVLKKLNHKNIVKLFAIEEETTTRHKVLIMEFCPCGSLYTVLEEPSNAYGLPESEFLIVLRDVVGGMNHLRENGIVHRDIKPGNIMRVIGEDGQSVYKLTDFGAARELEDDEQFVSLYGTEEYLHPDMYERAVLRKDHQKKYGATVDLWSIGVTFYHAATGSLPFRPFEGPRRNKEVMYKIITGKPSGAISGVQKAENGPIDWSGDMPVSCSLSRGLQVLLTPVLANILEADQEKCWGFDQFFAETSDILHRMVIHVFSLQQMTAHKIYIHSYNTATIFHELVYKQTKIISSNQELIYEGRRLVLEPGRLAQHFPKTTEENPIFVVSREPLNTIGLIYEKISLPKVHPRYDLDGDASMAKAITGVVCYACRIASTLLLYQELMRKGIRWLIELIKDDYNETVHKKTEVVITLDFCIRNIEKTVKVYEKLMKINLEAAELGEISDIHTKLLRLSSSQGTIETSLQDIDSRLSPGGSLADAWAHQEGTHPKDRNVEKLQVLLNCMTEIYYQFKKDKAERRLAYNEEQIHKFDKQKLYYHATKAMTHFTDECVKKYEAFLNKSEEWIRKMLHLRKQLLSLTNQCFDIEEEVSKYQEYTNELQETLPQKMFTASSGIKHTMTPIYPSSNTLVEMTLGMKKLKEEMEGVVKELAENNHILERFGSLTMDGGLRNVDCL
Description: Inhibition of TBK1 (unknown origin) at 1 uM relative to control. The following applies: values are per cent of control. In a few lines: as §1

Data set [11] addresses Cyclin-dependent kinase 8 (Homo sapiens) (UniProt P49336). Description: Inhibition of CDK8 (unknown origin) at 1 uM relative to control; values are per cent of control.
Data set [12] concerns the target ALK tyrosine kinase receptor (Homo sapiens) (UniProt Q9UM73). Description: Inhibition of ALK (unknown origin) at 1 uM relative to control; values are per cent of control.
The target of data set [13] is 5'-AMP-activated protein kinase catalytic subunit alpha-1 (Homo sapiens) (UniProt Q13131). Description: Inhibition of AMPKalpha1 (unknown origin) at 1 uM relative to control; values are per cent of control.
Sequence of 5'-AMP-activated protein kinase catalytic subunit alpha-1 (Homo sapiens) (Q13131 whole entry, looked up): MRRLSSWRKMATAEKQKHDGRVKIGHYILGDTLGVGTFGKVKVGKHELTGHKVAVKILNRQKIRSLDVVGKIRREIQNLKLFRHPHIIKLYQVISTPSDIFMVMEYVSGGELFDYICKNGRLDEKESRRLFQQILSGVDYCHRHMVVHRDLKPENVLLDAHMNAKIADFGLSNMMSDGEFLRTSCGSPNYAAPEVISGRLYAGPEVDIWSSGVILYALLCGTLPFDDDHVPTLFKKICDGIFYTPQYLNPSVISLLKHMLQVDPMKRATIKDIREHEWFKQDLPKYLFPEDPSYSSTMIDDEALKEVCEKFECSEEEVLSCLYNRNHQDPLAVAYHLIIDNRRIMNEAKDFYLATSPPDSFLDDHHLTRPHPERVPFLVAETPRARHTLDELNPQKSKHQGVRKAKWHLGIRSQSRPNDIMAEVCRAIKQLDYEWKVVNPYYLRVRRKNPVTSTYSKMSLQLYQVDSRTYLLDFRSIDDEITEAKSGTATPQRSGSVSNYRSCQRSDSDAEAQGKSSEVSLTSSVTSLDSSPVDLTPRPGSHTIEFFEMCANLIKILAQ
Data set [14] deals with Insulin receptor (Homo sapiens) (UniProt P06213). Description: Inhibition of INSR (unknown origin) at 1 uM relative to control; values are per cent of control.

Sequence of ALK tyrosine kinase receptor (Homo sapiens) (Q9UM73 19-1620 limits assumed): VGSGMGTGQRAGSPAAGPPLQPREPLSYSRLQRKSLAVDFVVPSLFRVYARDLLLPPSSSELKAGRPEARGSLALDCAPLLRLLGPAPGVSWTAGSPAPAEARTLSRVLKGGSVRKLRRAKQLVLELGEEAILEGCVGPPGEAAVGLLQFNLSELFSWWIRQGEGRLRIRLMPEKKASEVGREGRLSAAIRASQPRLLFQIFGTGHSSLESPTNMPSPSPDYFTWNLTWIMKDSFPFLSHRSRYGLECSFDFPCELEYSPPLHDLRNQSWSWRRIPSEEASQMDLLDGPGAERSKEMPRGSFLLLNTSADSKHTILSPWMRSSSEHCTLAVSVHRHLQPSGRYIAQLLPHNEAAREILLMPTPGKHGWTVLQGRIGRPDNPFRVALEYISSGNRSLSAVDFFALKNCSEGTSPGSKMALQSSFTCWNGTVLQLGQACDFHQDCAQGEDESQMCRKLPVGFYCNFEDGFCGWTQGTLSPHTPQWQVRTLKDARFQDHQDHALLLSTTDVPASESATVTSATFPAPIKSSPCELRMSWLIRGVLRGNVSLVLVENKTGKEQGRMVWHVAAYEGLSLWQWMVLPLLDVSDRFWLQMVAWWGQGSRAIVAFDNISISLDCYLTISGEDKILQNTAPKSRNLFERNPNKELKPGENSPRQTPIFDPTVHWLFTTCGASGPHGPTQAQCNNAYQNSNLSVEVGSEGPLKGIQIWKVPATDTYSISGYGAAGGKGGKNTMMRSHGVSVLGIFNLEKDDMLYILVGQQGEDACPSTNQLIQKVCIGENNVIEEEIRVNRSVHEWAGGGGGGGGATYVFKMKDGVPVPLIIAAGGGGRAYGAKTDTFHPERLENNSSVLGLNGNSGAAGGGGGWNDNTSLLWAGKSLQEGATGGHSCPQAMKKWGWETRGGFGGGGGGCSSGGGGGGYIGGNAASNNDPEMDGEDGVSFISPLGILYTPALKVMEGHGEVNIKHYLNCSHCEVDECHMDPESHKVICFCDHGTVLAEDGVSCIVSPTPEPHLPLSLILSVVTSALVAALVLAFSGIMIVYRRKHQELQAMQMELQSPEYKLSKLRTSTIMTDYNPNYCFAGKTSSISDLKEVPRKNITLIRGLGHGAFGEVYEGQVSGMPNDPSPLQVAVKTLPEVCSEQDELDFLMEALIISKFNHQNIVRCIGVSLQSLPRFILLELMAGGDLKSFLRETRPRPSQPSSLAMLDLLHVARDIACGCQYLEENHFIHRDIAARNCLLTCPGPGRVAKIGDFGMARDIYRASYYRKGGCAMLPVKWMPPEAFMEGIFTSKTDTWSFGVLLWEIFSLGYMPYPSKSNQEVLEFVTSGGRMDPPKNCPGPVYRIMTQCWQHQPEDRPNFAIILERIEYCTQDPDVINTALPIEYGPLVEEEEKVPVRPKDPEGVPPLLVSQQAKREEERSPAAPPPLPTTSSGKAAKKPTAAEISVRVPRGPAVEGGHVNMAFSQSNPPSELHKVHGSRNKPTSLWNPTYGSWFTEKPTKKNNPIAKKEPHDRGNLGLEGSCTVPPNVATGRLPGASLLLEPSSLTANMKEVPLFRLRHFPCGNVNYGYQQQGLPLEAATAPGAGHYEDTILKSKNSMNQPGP
Sequence of Cyclin-dependent kinase 8 (Homo sapiens) (P49336 whole entry): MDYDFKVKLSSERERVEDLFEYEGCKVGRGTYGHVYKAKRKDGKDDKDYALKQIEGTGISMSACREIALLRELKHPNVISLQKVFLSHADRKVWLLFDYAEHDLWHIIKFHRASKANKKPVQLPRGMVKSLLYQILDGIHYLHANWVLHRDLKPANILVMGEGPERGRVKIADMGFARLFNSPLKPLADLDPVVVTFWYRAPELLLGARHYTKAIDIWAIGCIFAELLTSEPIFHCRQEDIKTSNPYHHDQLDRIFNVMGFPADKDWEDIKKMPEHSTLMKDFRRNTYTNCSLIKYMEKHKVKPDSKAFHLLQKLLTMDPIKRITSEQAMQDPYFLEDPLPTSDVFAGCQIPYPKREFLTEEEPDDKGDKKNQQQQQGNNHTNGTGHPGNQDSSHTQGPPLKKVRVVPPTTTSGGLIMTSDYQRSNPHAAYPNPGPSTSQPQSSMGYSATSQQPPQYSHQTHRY

With `NC(=O)c1sc(-c2ccnc(N)n2)nc1-c1ccc(Cl)cc1Cl`, in [1], the microsomal CLint at 1 µM was 19 µL/min/mg. For the same compound, the residual activity in data set [2] was 100%; in data set [3] it was 0.1%; in data set [4] it was 66%; in [5] it was 100%; in [7], 100%; in data set [8] it was 88%. Also, the residual activity in data set [9] was determined as 84%; in [11], 97%; in data set [12], 100%; in data set [13], 100%; in data set [14] it was 78%. Besides, the residual binding, % of control in data set [6] was found to be 34%; in data set [10], 85%.
On to `CCOC(=O)c1sc(-c2ccncc2)nc1O`, for which the microsomal CLint at 1 µM in data set [1] was 17 µL/min/mg. The residual activity in data set [2] came to 78%; in data set [3] it was 100%; in [4] it was 87%; in data set [5], 76%; in data set [7] it was 100%; in data set [8], 81%. The residual activity came to 100% in [9]; 82% in data set [11]; 86% in data set [12]; 68% in [13]; 92% in data set [14]. The results for the residual binding, % of control in [6] and in data set [10] were 92% and 100%, respectively.
Regarding `COc1ccc(-c2nc(-c3ccnc(N)n3)sc2C(N)=O)c(Cl)c1`, in data set [1], the microsomal CLint at 1 µM stood at 43 µL/min/mg. The residual activity is 81% in data set [2]; 0.2% in [3]; 100% in data set [4]; 74% in data set [5]; 98% in data set [7]; 86% in data set [8]. The residual activity amounted to 55% in data set [9]; 84% in data set [11]; 63% in data set [12]; 76% in data set [13]; 82% in data set [14]. For the same compound, the residual binding, % of control turned out to be 27% in data set [6] and 100% in [10].
